In ChEMBL document CHEMBL4699546, “Synthesis and structure-activity relationships for tetrahydroisoquinoline-based inhibitors of Mycobacterium tuberculosis” (Bioorg Med Chem, 2020):
≈ marks a conversion by molar mass, not a printed value.

What was measured:
[1] = Inhibition of Mycobacterium smegmatis ATPsynthase; parameters: species or system Mycolicibacterium smegmatis
[2] = Inhibition of human ATPsynthase
[3] = system: Mycobacterium tuberculosis; experiment: Antimycobacterial activity against Mycobacterium tuberculosis H37Rv ATCC 27294 assessed as reduction in bacterial growth incubated for 4 days under aerobic condition by alamar blue based fluorescence assay; format: functional; conditions: H37Rv ATCC 27294, 96 h, time 4 day
How it was run: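 Replicating aerobic culture of M.tb H37Rv, MABA read-out; value is the minimum inhibitory concentration in µg/mL; assay run at the Institute for Tuberculosis Research, University of Illinois at Chicago.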

[4] = system: Mycobacterium tuberculosis; experiment: Antimycobacterial activity against Mycobacterium tuberculosis H37Rv ATCC 27294 assessed as reduction in bacterial growth incubated for 10 days in under anaerobic condition by luminometric assay; format: functional; conditions: H37Rv ATCC 27294, 240 h, time 10 day
How it was run: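 Growth inhibition of M.tb H37Rv under non-replicating conditions (LORA), reported as minimum inhibitory concentration in µg/mL; tested at the Institute for Tuberculosis Research, University of Illinois at Chicago.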

[5] = system: Vero; experiment: Cytotoxicity against African green monkey Vero cells assessed as reduction in cell viability incubated for 72 hrs by MTS-PMS assay; format: cell-based; conditions: Chlorocebus sabaeus
How it was run: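 Mammalian cytotoxicity measured in Vero (green monkey kidney epithelial) cells; value reported as IC50 in µg/mL.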

[6] = Metabolic stability in human liver microsomes assessed as intrinsic clearance; format: ADME, Microsome
[7] = Metabolic stability in mouse liver microsomes assessed as intrinsic clearance; format: ADME, Microsome
[8] = system: ATP synthase (human vs Mycobacterium smegmatis); experiment: Selectivity index, ratio of IC50 for human ATPsynthase to IC50 for Mycobacterium smegmatis ATPsynthase; format: toxicity; conditions: read-out: Ratio IC50

Structure (SMILES)	IC50 [1] [µg/mL]	IC50 [2] [µg/mL]	MIC90 [3] [µg/mL]	MIC90 [4] [µg/mL]	IC50 [5] [µg/mL]	CLH [6] [mL/h/kg]	CLH [7] [mL/h/kg]	selectivity ratio [8]
Cc1ccc(N2CCN(C)CC2)c2c1CCN(C(=O)N1CCC(Oc3ccccc3C(F)(F)F)CC1)C2	6.2 (≈ 12 µM)	48 (≈ 92.9 µM)						
Cc1cc(Cl)ccc1-c1ccc(CN2CCc3c(C)ccc(N4CCN(C)CC4)c3C2)nc1			0.79 (≈ 1.71 µM)	5.2 (≈ 11.3 µM)	14 (≈ 30.4 µM)	5.52	14.3	
Cc1cc(Cl)ccc1-c1ccc(N2CCc3c(C)ccc(N4CCN(C)CC4)c3C2)nc1	5.5 (≈ 12.3 µM)	23 (≈ 51.5 µM)	1.9 (≈ 4.25 µM)	2.4 (≈ 5.37 µM)	22 (≈ 49.2 µM)	1.32	2.1	
Cc1ccc(N2CCN(C)CC2)c2c1CCN(C(=O)Nc1ccc(-c3cc(C(F)(F)F)cc(C(F)(F)F)c3)cn1)C2	14 (≈ 24.2 µM)	13 (≈ 22.5 µM)						
COc1ccc(N2CCN(C)CC2)c2c1CCN(c1ccc(-c3cc(C(F)(F)F)cc(C(F)(F)F)c3)cn1)C2			7.9 (≈ 14.3 µM)	12 (≈ 21.8 µM)	19 (≈ 34.5 µM)			
CCc1ccc(N2CCN(C)CC2)c2c1CCN(C(=O)Nc1ccc(-c3ccc(C(F)(F)F)cc3)cn1)C2	2.2 (≈ 4.2 µM)	7.2 (≈ 13.8 µM)				6.42	48.6	
Cc1cc(Cl)ccc1-c1ccc(NC(=O)N2CCc3c(F)ccc(N4CCN(C)CC4)c3C2)nc1	1.8 (≈ 3.64 µM)	17 (≈ 34.4 µM)				3	3.9	
CN1CCN(c2cccc3c2CN(Cc2ccc(-c4ccc(Cl)cc4)cn2)CC3)CC1	7.2 (≈ 16.6 µM)	> 500				7.26	14.3	> 70
Cc1ccc(N2CCN(C)CC2)c2c1CCN(c1ccc(-c3ccc(C(C)(C)C)cc3)cn1)C2			1.4 (≈ 3.08 µM)	3.4 (≈ 7.48 µM)	18 (≈ 39.6 µM)	2.46	3.36	
COc1ccc(N2CCN(C)CC2)c2c1CCN(C(=O)Nc1ccc(-c3ccc(Cl)cc3Cl)cn1)C2	3 (≈ 5.7 µM)	27 (≈ 51.3 µM)				2.88	35	
CN1CCN(c2cccc3c2CN(C(=O)Nc2ccc(-c4ccc(OC(F)(F)F)cc4)cn2)CC3)CC1	6.2 (≈ 12.1 µM)	> 500						> 80
COc1ccc(N2CCN(C)CC2)c2c1CCN(Cc1ccc(-c3ccc(Cl)cc3C)cn1)C2			1.8 (≈ 3.77 µM)	6.1 (≈ 12.8 µM)	12 (≈ 25.2 µM)			
COc1ccc(N2CCN(C)CC2)c2c1CCN(C(=O)Nc1ccc(-c3ccc(Cl)cc3C)cn1)C2	6.3 (≈ 12.4 µM)	20 (≈ 39.5 µM)						
Cc1ccc(N2CCN(C)CC2)c2c1CCN(C(=O)N1CCC(Oc3ccc(OC(F)(F)F)cc3)CC1)C2						2.88	2.4	
COc1nc2ccc(Br)cc2cc1[C@@H](c1ccccc1)[C@@](O)(CCN(C)C)c1cccc2ccccc12 [BEDAQUILINE]		> 1000						
